Data set [1] in a line: Inhibition of human PAP assessed as dephosphorylation of 4-methylumbelliferyl phosphate to 4-methylumbelliferone using 4-methylumbelliferyl phosphate as substrate measured for 15 mins by micro-fluorescence detector method.
A short description of data set [2]: Solubility of the compound in 25% DMSO. It counts as physicochemical.
Data set [3] concerns the target T1, Fe(3+)-Zn(2+) purple acid phosphatase (Phaseolus vulgaris) (UniProt P80366).
T1 sequence (whole entry): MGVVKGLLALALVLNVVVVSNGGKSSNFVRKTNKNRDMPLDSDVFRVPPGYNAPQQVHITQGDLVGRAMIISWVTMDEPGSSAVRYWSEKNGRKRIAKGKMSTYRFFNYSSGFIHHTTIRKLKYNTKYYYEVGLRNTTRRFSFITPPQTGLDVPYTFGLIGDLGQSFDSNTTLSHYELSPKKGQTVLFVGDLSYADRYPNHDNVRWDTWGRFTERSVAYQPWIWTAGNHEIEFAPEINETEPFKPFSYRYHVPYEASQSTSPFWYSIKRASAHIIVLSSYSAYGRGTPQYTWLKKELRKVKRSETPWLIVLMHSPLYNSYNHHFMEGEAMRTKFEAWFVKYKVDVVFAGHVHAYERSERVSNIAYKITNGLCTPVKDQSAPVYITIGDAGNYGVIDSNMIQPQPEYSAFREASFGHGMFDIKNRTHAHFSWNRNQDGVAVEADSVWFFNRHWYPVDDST
Put plainly: Competitive inhibition of red kidney bean PAP using varying levels of pNPP as substrate measured at pH 6.2 by UV-vis spectrophotometric analysis. The essentials: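 Red kidney bean PAP (rkbPAP), purified, at 8.4 nM. p-NPP 1–15 mM in 0.1 M MES pH 6.2 with 25% DMSO, 25 °C. p-Nitrophenol formation followed at 405 nm (Δε 1834.4 mol−1 L cm−1). Inhibitor concentration varied; competitive constant Kic from non-linear regression using a general inhibition equation.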

Data set [4] is filed under the species Sus scrofa. Put plainly: Competitive inhibition of pig PAP using varying levels of pNPP as substrate measured at pH 4.9 by UV-vis spectrophotometric analysis. The essentials:
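Purified pig PAP, first reduced to the FeIII-FeII form (0.77 mM β-mercaptoethanol, 10 min, 37 °C), at 8.4 nM. p-NPP 1–15 mM in 0.1 M acetate pH 4.9 with 25% DMSO, 25 °C. p-Nitrophenol formation read at 405 nm (Δε 342.9 mol−1 L cm−1). Inhibitor concentration varied; Kic fitted by non-linear regression to a general inhibition equation.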

Broadly, the IC50 is the concentration at which inhibition is half-maximal. Take `O=C(c1ccccc1)C(C(=O)c1ccccc1)(c1cccc2ccccc12)P(=O)(O)O`: the IC50 in data set [1] came to 1.4 µM.

As to `CCCCCCCCCCCCCCCCCCCCCCOC(c1cccc2ccccc12)P(=O)(O)O` (racemic), in data set [2], the solubility entry was “Soluble”. Further, the Kic in data set [3] stood at 14 µM; in data set [4], 62 µM.

In the case of `CCCCCCCCCCCCCCOC(c1cccc2ccccc12)P(=O)(O)O` (racemic), the solubility entry in data set [2] is on record as “Soluble”. Besides, the results for the Kic in data set [3] and in data set [4] were 0.2 µM and 1.1 µM, respectively.

Turning to `CCCCCCCCCCCCCCCCCCOC(c1cccc2ccccc12)P(=O)(O)O` (racemic), in data set [2], the solubility entry is “Soluble”. Also, the Kic in data set [3] stood at 0.5 µM; in data set [4] it was 0.2 µM.

As to `CCCCCCCCCCCCCCCCOC(c1cccc2ccccc12)P(=O)(O)O` (racemic), the solubility result in data set [2] was “Soluble”. The Kic is 0.4 µM in data set [3] and 0.6 µM in data set [4].

As for `CCCCCCCCCCCCCCCCCCCCOC(c1cccc2ccccc12)P(=O)(O)O` (racemic), the solubility result in data set [2] is on record as “Soluble”. Moreover, the Kic is 0.8 µM in data set [3] and 4.4 µM in data set [4].

`CCCCCCCCCCCCOC(c1cccc2ccccc12)P(=O)(O)O` (racemic): the solubility result in data set [2] is “Soluble”. The Kic in data set [3] came out at 4.5 µM; in data set [4], 0.7 µM.

Values taken from ChEMBL document CHEMBL4359899, “Synthesis, evaluation and structural investigations of potent purple acid phosphatase inhibitors as drug leads for osteoporosis” (Eur J Med Chem, 2019).
